# Published values gathered from unrelated publications.
# Protocols differ between the studies behind these lines.
# Target: Tyrosine-protein kinase ZAP-70 (ZAP70, Homo sapiens, UniProt P43403)
# Sequence (P43403 1-619, as in one of the studies): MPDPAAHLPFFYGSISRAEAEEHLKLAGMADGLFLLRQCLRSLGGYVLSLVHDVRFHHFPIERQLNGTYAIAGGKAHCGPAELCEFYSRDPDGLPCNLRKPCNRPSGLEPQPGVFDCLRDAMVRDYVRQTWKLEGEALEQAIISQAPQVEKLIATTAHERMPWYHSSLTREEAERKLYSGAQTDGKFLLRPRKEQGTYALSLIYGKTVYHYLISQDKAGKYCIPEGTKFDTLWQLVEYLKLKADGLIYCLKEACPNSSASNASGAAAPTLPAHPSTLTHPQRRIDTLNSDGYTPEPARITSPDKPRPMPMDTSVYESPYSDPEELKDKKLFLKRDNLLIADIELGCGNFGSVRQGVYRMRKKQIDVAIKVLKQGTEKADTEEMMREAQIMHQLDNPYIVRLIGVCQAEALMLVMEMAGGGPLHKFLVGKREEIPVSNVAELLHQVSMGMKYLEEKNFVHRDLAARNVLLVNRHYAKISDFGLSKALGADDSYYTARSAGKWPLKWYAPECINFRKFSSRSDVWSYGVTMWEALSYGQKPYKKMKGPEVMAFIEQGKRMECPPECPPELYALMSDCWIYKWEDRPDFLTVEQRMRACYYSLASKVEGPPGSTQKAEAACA
SMILES,read-out,technique,concentration,remaining binding
CC(C)(C)c1ccc(-c2nc(CBr)nn2-c2cccc(O)c2)cc1,cell-free assay,competition with immobilised ligand,10 µM,80%
c1cncc(-c2cccc(Nc3nccc(NC4CCCCC4)n3)c2)c1,binding,competition with immobilised ligand,10 µM,91%
N[C@H]1CCN(c2nccc(-c3cnn4ncccc34)n2)C1,binding,,1 µM,100%
O=C(c1ccc(Nc2ncc(Cl)c(-c3ccc(Cl)s3)n2)cc1)N1CCC(N2CCCC2)CC1,binding,competition with immobilised ligand,1 µM,23%
CC1CCCN1c1nccc(-c2cnn3ncccc23)n1 (stereo not shown),binding,,1 µM,100%
O=C(NCC1CCOCC1)c1n[nH]cc1NC(=O)c1c(F)cccc1F,binding,competition with immobilised ligand,1 µM,100%
COc1cnc(Nc2cccc(S(N)(=O)=O)c2)nc1N1CCN(c2ccccc2)C(=O)C1,binding,competition with immobilised ligand,1 µM,43%
C[C@H]1CCN(c2nccc(-c3cnn4ncccc34)n2)C1,binding,,1 µM,73%
O=C(NCc1ncc(C(F)(F)F)cc1Cl)c1ccc2c(c1)C1(CCS(=O)(=O)CC1)[C@@H](C1CC1)N2S(=O)(=O)c1ccc(F)cc1,cell-free assay,competition with immobilised ligand,1 µM,72%
N#Cc1ccccc1CSc1nnc2c(n1)[nH]c1ccccc12,binding,competition with immobilised ligand,10 µM,78%
COc1ccc2c(O[C@@H]3C[C@H]4C(=O)N[C@]5(C(=O)O)CC5/C=C\CCCCC[C@H](NC(=O)OC5CCCC5)C(=O)N4C3)cc(-c3csc(NC(=O)C(C)C)n3)nc2c1C (stereo partly shown),cell-free assay,competition with immobilised ligand,1 µM,100%
O=C(NCCCN1CCOCC1)c1ccc(Nc2nccc(-c3cc4ccccc4s3)n2)cc1,binding,competition with immobilised ligand,1 µM,69%
CNCc1ccccc1-c1csc([C@@H](C)Nc2nc(C)nc3cc(OC)c(OC)cc23)c1,cell-free assay,competition with immobilised ligand,1 µM,87%
CN(CCCC(F)(F)F)c1nccc(-c2cnn3ncccc23)n1,binding,,1 µM,100%
Cc1cnc(Nc2ccc(C(=O)N3CCC(N4CCCC4)CC3)cc2)nc1-c1cc2ccccc2s1,binding,competition with immobilised ligand,1 µM,46%
Cc1cc(-n2nc(Cc3cc(F)cc(C(F)(F)F)c3)nc2C)ccc1C(N)=O,cell-free assay,competition with immobilised ligand,1 µM,82%
CN(C)c1ncc(F)c(-c2cnn3ncccc23)n1,binding,,1 µM,79%
CN(C)c1ncnc(-c2ccc3nc(Nc4cc(CN5CCN(C(=O)CC(F)(F)F)CC5)ccn4)[nH]c3c2)c1Cl,cell-free assay,competition with immobilised ligand,1 µM,100%
F[C@@H]1CCN(c2nccc(-c3cnn4ncccc34)n2)C1,binding,,1 µM,100%
CSc1cccnc1N1CCN(Cc2nc3ccccc3[nH]2)CC1,cell-free assay,competition with immobilised ligand,1 µM,99%
CN(C)c1nccc(-c2cnn3ncccc23)n1,binding,,1 µM,72%
O=C(O)[C@H]1[C@H](Cn2nnc3ccccc3c2=O)CC[C@@H]1C(=O)c1ccc(OCCC2CCOCC2)cc1,cell-free assay,competition with immobilised ligand,1 µM,100%
COc1cnc(Nc2cccc(S(N)(=O)=O)c2)nc1N1CCN(c2ccccc2)CC1,binding,competition with immobilised ligand,1 µM,84%
Cc1nc(N2CC[C@@H](O)C2)ncc1-c1cc(C(F)(F)F)cc2[nH]ncc12,binding,competition with immobilised ligand,1 µM,65%
C[C@@H]1CN(c2ccc3ncc(-c4ccc5[nH]nc(C6CC6)c5c4)n3n2)C[C@H](C)O1,binding,competition with immobilised ligand,0.5 µM,100%
